Calls of active or inactive are those of the source. The calls are words filed in the database; no cut-off is given here.
Assays:
[1] = test system: HeLa; experiment: Phototoxicity against HeLa cells assessed as photo-induced growth inhibition after 48 hrs by MTT assay; type: functional, cell-based, Homo sapiens
In short: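 HeLa cells pre-incubated 1 h with a range of porphyrin concentrations. Without washing, cells were irradiated 1 h with a fluorescent lamp (530–620 nm; 0.44 mW/cm², 1.6 J/cm²). They were then incubated 48 h at 37 °C, and survival fraction was read by MTT. Non-irradiated cells served as dark controls.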

[2] = test system: HeLa; experiment: Cytotoxicity in HeLa cells assessed as PDT-induced ROS generation after 2 hrs by flow cytometry; type: functional, cell-based; settings: Homo sapiens
In short: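 HeLa cells exposed to porphyrins at […] for 2 h, then irradiated with visible light. Intracellular ROS probed with 2,7-dichlorofluorescin (DCF). DCF fluorescence read by flow cytometry after 2 h of porphyrin treatment. Untreated cells served as baseline.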

[3] = test system: HeLa; experiment: Induction of apoptosis in HeLa cells assessed as accumulation at subG1 phase by FACS flow cytometry; type: functional, cell-based; settings: Homo sapiens
In short: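 HeLa cells treated with 0, 4.6, 9.2, 18.4, 27.6 or 36.8 μM porphyrin, then stained with propidium iodide. The sub-G1 population was measured from DNA content histograms by FACS flow cytometry and taken as apoptotic cells. Values are means ± S.D.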

[4] = Homo sapiens, HeLa, light or radiation study, 48 h

| SMILES | IC50 ([1]; hela) | Activity [2] | IC50 [1, 4] | Activity [3] |
| --- | --- | --- | --- | --- |
| C[n+]1cc(F)c(-c2c3nc(c(-c4c(F)c[n+](C)cc4F)c4ccc([nH]4)c(-c4c(F)c[n+](C)cc4F)c4nc(c(-c5c(F)c[n+](C)cc5F)c5ccc2[nH]5)C=C4)C=C3)c(F)c1 | 870 nM | Active |  |  |
| C[n+]1ccc(-c2c3nc(c(-c4cc[n+](C)cc4F)c4ccc([nH]4)c(-c4cc[n+](C)cc4F)c4nc(c(-c5cc[n+](C)cc5F)c5ccc2[nH]5)C=C4)C=C3)c(F)c1 |  | Active | 40000 nM | Dose-dependent effect |
| C[n+]1cccc(-c2c3nc(c(-c4ccc[n+](C)c4F)c4ccc([nH]4)c(-c4ccc[n+](C)c4F)c4nc(c(-c5ccc[n+](C)c5F)c5ccc2[nH]5)C=C4)C=C3)c1F | 1100 nM | Active |  | Dose-dependent effect |
| C[n+]1ccc(-c2c3nc(c(-c4cc[n+](C)cc4)c4ccc([nH]4)c(-c4cc[n+](C)cc4)c4nc(c(-c5cc[n+](C)cc5)c5ccc2[nH]5)C=C4)C=C3)cc1 |  |  | 3000 nM |  |
| C[n+]1ccc(-c2c3nc(c(-c4cc[n+](C)cc4)c4ccc([nH]4)c(-c4cc[n+](C)cc4)c4ccc([nH]4)c(-c4cc[n+](C)cc4)c4nc2C=C4)C=C3)cc1 |  | Active |  |  |

Source: ChEMBL document CHEMBL1147929, “Synthesis and in vitro photodynamic activities of water-soluble fluorinated tetrapyridylporphyrins as tumor photosensitizers” (Bioorg Med Chem Lett, 2007)
